What all share (assay type): functional, cell-based
In assay [1] the target is T1, Progesterone receptor (Homo sapiens) (UniProt P06401).
T1 sequence (whole entry): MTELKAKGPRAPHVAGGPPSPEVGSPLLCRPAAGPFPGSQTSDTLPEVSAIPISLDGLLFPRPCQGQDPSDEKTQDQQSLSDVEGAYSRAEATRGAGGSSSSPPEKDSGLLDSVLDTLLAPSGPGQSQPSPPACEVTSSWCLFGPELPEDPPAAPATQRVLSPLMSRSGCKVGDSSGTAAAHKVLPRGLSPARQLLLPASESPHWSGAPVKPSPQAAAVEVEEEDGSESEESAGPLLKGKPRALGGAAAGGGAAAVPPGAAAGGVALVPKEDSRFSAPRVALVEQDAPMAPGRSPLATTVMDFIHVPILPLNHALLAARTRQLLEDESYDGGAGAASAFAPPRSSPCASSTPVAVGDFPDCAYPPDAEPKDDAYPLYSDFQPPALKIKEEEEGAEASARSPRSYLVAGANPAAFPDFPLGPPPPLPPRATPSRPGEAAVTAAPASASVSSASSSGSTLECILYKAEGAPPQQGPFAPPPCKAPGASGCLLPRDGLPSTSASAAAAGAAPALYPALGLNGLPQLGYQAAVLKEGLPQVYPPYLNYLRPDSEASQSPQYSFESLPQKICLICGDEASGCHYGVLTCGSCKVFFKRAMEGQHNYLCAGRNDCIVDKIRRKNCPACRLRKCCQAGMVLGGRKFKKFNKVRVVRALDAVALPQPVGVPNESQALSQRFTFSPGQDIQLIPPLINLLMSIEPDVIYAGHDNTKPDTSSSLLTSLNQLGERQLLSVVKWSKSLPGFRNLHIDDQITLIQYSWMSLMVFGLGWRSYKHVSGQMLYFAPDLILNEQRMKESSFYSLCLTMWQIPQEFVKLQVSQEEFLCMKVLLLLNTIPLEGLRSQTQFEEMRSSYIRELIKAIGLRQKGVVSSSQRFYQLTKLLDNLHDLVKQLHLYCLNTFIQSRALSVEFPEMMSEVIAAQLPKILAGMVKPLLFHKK
Put plainly: Agonist activity at human PRB expressed in CHO cells relative to Org 2058.

Assay [2] addresses T1, Progesterone receptor (Homo sapiens). Kind of assay: (§1) Antagonist activity at human PRB expressed in CHO cells assessed as inhibition of Org 2058 induced-transactivation relative to Org 31710. In a few lines: (§2)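 PR-B-mediated luciferase transactivation antagonist mode, run in the same setting as the agonist assay, with 0.1 nM Org 2058 as inducer; IC50 taken from inhibition of luciferase induction. Efficacy given relative to the antagonist Org 31710, whose effect is set to 100%.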

The target in assay [3] is T2, Progesterone receptor (Homo sapiens, UniProt P06401).
T2 sequence (P06401 whole entry): T1 sequence (whole entry)
Put plainly: Antagonist activity at human PRB expressed in CHO cells assessed as inhibition of Org 2058 induced-transactivation. The method, boiled down: as §2

Assay [4] concerns the target T2, Progesterone receptor. Put plainly: Agonist activity at human PRB expressed in CHO cells.
The target of assay [5] is T2, Progesterone receptor. The description is as §1. The method, boiled down:
as §2

With `C=C[C@@H]1C[C@H]2[C@@H]3CCC4=CC(=O)CCC4=C3[C@@H](c3ccc(-c4cccnc4)cc3)C[C@]2(C)[C@H]1C(=O)C1CC1`, the Efficacy stood at 47% in assay [1] and 38% in assay [2]. Further, the IC50 on Progesterone receptor [3] worked out at 0.61 nM.

Regarding `COC[C@]1(OC)CC[C@H]2[C@@H]3CCC4=CC(=O)CCC4=C3[C@@H](c3ccc(/C=N/O)cc3)C[C@@]21C` [ASOPRISNIL], the Efficacy in assay [2] came out at 97%. Further, the EC50 on Progesterone receptor [4] was over 100 nM. Moreover, at Progesterone receptor [3], the IC50 stood at 0.2 nM.

Regarding `COc1ccc(-c2ccc([C@H]3C[C@]4(C)[C@@H](C(=O)C5CC5)CC[C@H]4[C@@H]4CCC5=CC(=O)CCC5=C43)cc2)cn1`, the Efficacy in assay [1] was found to be 28%; in assay [2], 57%. Besides, the IC50 at Progesterone receptor [3] is 0.43 nM.

Regarding `C[C@@H]1C[C@H]2[C@@H]3CCC4=CC(=O)CCC4=C3[C@@H](c3ccc(-c4ccnnc4)cc3)C[C@]2(C)[C@H]1C(=O)C1CC1`, the Efficacy in assay [1] is 51%; in assay [2], 37%. This molecule also returned an EC50 on Progesterone receptor [4] of 0.36 nM. For the same molecule, the IC50 at Progesterone receptor [3] is 3.64 nM.

`CC[C@@H]1C[C@H]2[C@@H]3CCC4=CC(=O)CCC4=C3[C@@H](c3ccc(-c4ccc(OC)nc4)cc3)C[C@]2(C)[C@H]1C(=O)C1CC1`: the Efficacy is 42% in assay [1] and 52% in assay [2]. Further, the IC50 at Progesterone receptor [3] was found to be 7.89 nM.

Regarding `C=C[C@@H]1C[C@H]2[C@@H]3CCC4=CC(=O)CCC4=C3[C@@H](c3ccc(-c4ccc(OC)nc4)cc3)C[C@]2(C)[C@H]1C(=O)C1CC1`, the Efficacy turned out to be 41% in assay [1] and 45% in assay [2]. Further, the IC50 on Progesterone receptor [3] was 0.98 nM.

As for `CN(C)c1ccc([C@H]2C[C@@]3(C)[C@@H](CC[C@@]34CCCC4=O)[C@@H]3CCC4=CC(=O)CCC4=C32)cc1`, the IC50 on Progesterone receptor [5] turned out to be 0.2 nM.

`C[C@@H]1C[C@H]2[C@@H]3CCC4=CC(=O)CCC4=C3[C@@H](c3ccc(-c4cnccn4)cc3)C[C@]2(C)[C@H]1C(=O)C1CC1`: the results for the Efficacy in assay [1] and in assay [2] were 54% and 35%, respectively. In addition, the IC50 on Progesterone receptor [3] came to 1.3 nM.

Consider `C[C@]12C[C@H](c3ccc(-c4cccnc4)cc3)C3=C4CCC(=O)C=C4CC[C@H]3[C@@H]1CC[C@@H]2C(=O)C1CC1`, for which the Efficacy in assay [1] is 36%; in assay [2], 66%. In addition, the IC50 at Progesterone receptor [3] turned out to be 0.75 nM.

On to `C[C@@H]1C[C@H]2[C@@H]3CCC4=CC(=O)CCC4=C3[C@@H](c3ccc(-c4cccnc4)cc3)C[C@]2(C)[C@H]1C(=O)C1CC1`, for which the Efficacy was found to be 49% in assay [1] and 46% in assay [2]. Moreover, the IC50 on Progesterone receptor [3] is 0.27 nM.

Take `C[C@@H]1C[C@H]2[C@@H]3CCC4=CC(=O)CCC4=C3[C@@H](c3ccc(-c4ccc(F)nc4)cc3)C[C@]2(C)[C@H]1C(=O)C1CC1`: the Efficacy in assay [1] came to 51%; in assay [2], 50%. For the same molecule, the IC50 on Progesterone receptor [3] is 8.48 nM.

As for `C[C@]12C[C@H](c3ccc(-c4cccnc4)cc3)C3=C4CCC(=O)C=C4CC[C@H]3[C@@H]1CCC21CCCC1=O` (stereo partly drawn), the Efficacy amounted to 17% in assay [1] and 71% in assay [2]. The EC50 on Progesterone receptor [4] was found to be 0.29 nM. Moreover, on Progesterone receptor [3], the IC50 was found to be 0.33 nM.

As to `C=C1CCO[C@]12CC[C@H]1[C@@H]3CCC4=CC(=O)CCC4[C@H]3[C@@H](c3ccc(N(C)C)cc3)C[C@@]12C` (stereo partly drawn), the IC50 at Progesterone receptor [5] came out at 0.2 nM.

Turning to `CC(=O)O[C@]1(C(C)=O)CC[C@H]2[C@@H]3CCC4=CC(=O)CCC4=C3[C@@H](c3ccc(N(C)C)cc3)C[C@@]21C` [ULIPRISTAL ACETATE], the Efficacy in assay [2] was found to be 100%. The EC50 on Progesterone receptor [4] was over 100 nM. In addition, the half-maximal inhibitory concentration (IC50) on Progesterone receptor [3] stood at 0.2 nM.

For `C[C@@H]1C[C@H]2[C@@H]3CCC4=CC(=O)CCC4=C3[C@@H](c3ccc(-c4cnc5ccccc5c4)cc3)C[C@]2(C)[C@H]1C(=O)C1CC1`, the Efficacy in assay [1] was found to be 50%; in assay [2] it was 24%. In addition, the IC50 at Progesterone receptor [3] came to 3.14 nM.

On to `COc1ccc(-c2ccc([C@H]3C[C@@]4(C)[C@@H](CCC45CCCC5=O)[C@@H]4CCC5=CC(=O)CCC5=C43)cc2)cn1` (stereo partly drawn), for which the Efficacy in assay [1] came to 20%; in assay [2], 62%. Moreover, a half-maximal effect on Progesterone receptor [4] (EC50) was put at 0.15 nM. Besides, the IC50 at Progesterone receptor [3] was 0.55 nM.

For `C[C@@H]1C[C@H]2[C@@H]3CCC4=CC(=O)CCC4=C3[C@@H](c3ccc(-c4ncccn4)cc3)C[C@]2(C)[C@H]1C(=O)C1CC1`, the Efficacy is 52% in assay [1] and over 27% in assay [2]. The IC50 on Progesterone receptor [3] was found to be 3.25 nM.

In the case of `C[C@@H]1C[C@H]2[C@@H]3CCC4=CC(=O)CCC4=C3[C@@H](c3ccc(-c4ccccn4)cc3)C[C@]2(C)[C@H]1C(=O)C1CC1`, the figures for the Efficacy in assay [1] and in assay [2] were 49% and 33%, respectively. For the same molecule, the IC50 at Progesterone receptor [3] came to 14.8 nM.

Turning to `C[C@]12C[C@H](c3ccc(-c4cccnc4)cc3)C3=C4CCC(=O)C=C4CC[C@H]3[C@@H]1CC[C@]2(C)C(=O)C1CC1`, the Efficacy amounted to 38% in assay [1] and 58% in assay [2]. Moreover, at Progesterone receptor [3], the IC50 worked out at 0.13 nM.

With `C[C@@H]1C[C@H]2[C@@H]3CCC4=CC(=O)CCC4=C3[C@@H](c3ccc(-c4ccc(Cl)nc4)cc3)C[C@]2(C)[C@H]1C(=O)C1CC1`, the values for the Efficacy in assay [1] and in assay [2] were 47% and 43%, respectively. On Progesterone receptor [3], the IC50 is 0.47 nM.

Regarding `COc1ccc(-c2ccc([C@H]3C[C@@]4(C)[C@@H](C[C@@H](C)[C@@H]4C(=O)C4CC4)[C@@H]4CCC5=CC(=O)CCC5=C43)cc2)cn1`, the Efficacy in assay [1] stood at 42%; in assay [2], 59%. Besides, the IC50 at Progesterone receptor [3] was determined as 0.63 nM.

In the case of `C[C@@H]1C[C@H]2[C@@H]3CCC4=CC(=O)CCC4=C3[C@@H](c3ccc(-c4ccncc4)cc3)C[C@]2(C)[C@H]1C(=O)C1CC1`, the Efficacy in assay [1] is 56%; in assay [2], 27%. Also, the IC50 on Progesterone receptor [3] was found to be 2.5 nM.

For `CC[C@@H]1C[C@H]2[C@@H]3CCC4=CC(=O)CCC4=C3[C@@H](c3ccc(-c4cccnc4)cc3)C[C@]2(C)[C@H]1C(=O)C1CC1`, the Efficacy was determined as 34% in assay [1] and 53% in assay [2]. In addition, the IC50 on Progesterone receptor [3] is 0.6 nM.

As usually defined, the IC50 is the concentration at which inhibition is half-maximal. What is called EC50 is the concentration at which the effect is half-maximal. A higher EC50 goes with a less potent agent.
